Results reported in ChEMBL document CHEMBL1240483, “Novel N-phenyl dichloroacetamide derivatives as anticancer reagents: design, synthesis and biological evaluation” (Eur J Med Chem, 2010).
pIC50: −log10 of the molar value.

Legend:
BGC-823 = assay: Anticancer activity against human BGC823 cells after 72 hrs by MTT assay; assay type: functional, cell-based; details: BGC-823, 72 h
How it was run: (§1)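 Cells seeded at 3000/well and grown 24 h: A549 in F12-K, BGC-823, KB and BEL-7402 in RPMI 1640, all with 10% FBS at 37 °C in 5% CO2. Drug added at 10 concentrations from 4×10^-4 to 1×10^-7 M and incubated 72 h. MTT added for 4 h at 37 °C, then SDS/isobutanol/HCl lysis overnight. A570 read. IC50 from three independent tests.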

KB = assay: Anticancer activity against human KB cells after 72 hrs by MTT assay; assay type: functional, cell-based; how it was run: as §1
A549 [1] = assay: Anticancer activity against human A549 cells after 72 hrs by MTT assay; assay type: functional, cell-based; details: A549, 72 h; how it was run: as §1
Bel-7402 = assay: Anticancer activity against human Bel7402 cells after 72 hrs by MTT assay; assay type: functional, cell-based; details: Bel-7402, 72 h; how it was run: as §1
A549 [2] = assay: Induction of apoptosis in human A549 cells assessed as early apoptotic cells at 30 uM after 24 hrs by annexin-V/propidium iodide based FACS analysis; assay type: functional
How it was run: (§2)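 A549 cells (F12-K, 10% FBS, 37 °C, 5% CO2) treated at 0, 10, 15 or 30 μM for 24 or 48 h, then trypsinized and resuspended in PBS. Stained with Annexin V-FITC/PI kit and analysed by flow cytometry. Early apoptotic cells counted in the Q4 quadrant.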

A549 [3] = assay: Induction of apoptosis in human A549 cells assessed as early apoptotic cells at 15 uM after 24 hrs by annexin-V/propidium iodide based FACS analysis; assay type: functional; how it was run: as §2
A549 [4] = assay: Induction of apoptosis in human A549 cells assessed as early apoptotic cells at 10 uM after 24 hrs by annexin-V/propidium iodide based FACS analysis; assay type: functional; how it was run: as §2
A549 [5] = assay: Induction of apoptosis in human A549 cells assessed as early apoptotic cells at 30 uM after 48 hrs by annexin-V/propidium iodide based FACS analysis; assay type: functional; how it was run: as §2
A549 [6] = assay: Induction of apoptosis in human A549 cells assessed as early apoptotic cells at 15 uM after 48 hrs by annexin-V/propidium iodide based FACS analysis; assay type: functional; how it was run: as §2
A549 [7] = assay: Induction of apoptosis in human A549 cells assessed as early apoptotic cells at 10 uM after 48 hrs by annexin-V/propidium iodide based FACS analysis; assay type: functional; how it was run: as §2
A549 [8] = assay: Induction of apoptosis in human A549 cells assessed as late apoptotic cells at 30 uM after 24 hrs by annexin-V/propidium iodide based FACS analysis; assay type: functional
How it was run: (§3)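 A549 cells grown in F12-K with 10% FBS at 37 °C under 5% CO2. Exposed for 24 or 48 h to 0, 10, 15 or 30 μM, then trypsinized, pelleted and stained with Annexin V-FITC/PI for flow cytometry. Late apoptotic cells taken as the Q2 quadrant.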

A549 [9] = assay: Induction of apoptosis in human A549 cells assessed as late apoptotic cells at 15 uM after 24 hrs by annexin-V/propidium iodide based FACS analysis; assay type: functional; how it was run: as §3
A549 [10] = assay: Induction of apoptosis in human A549 cells assessed as late apoptotic cells at 10 uM after 24 hrs by annexin-V/propidium iodide based FACS analysis; assay type: functional; how it was run: as §3
A549 [11] = assay: Induction of apoptosis in human A549 cells assessed as late apoptotic cells at 30 uM after 48 hrs by annexin-V/propidium iodide based FACS analysis; assay type: functional; how it was run: as §3
A549 [12] = assay: Induction of apoptosis in human A549 cells assessed as late apoptotic cells at 15 uM after 48 hrs by annexin-V/propidium iodide based FACS analysis; assay type: functional; how it was run: as §3
A549 [13] = assay: Induction of apoptosis in human A549 cells assessed as late apoptotic cells at 10 uM after 48 hrs by annexin-V/propidium iodide based FACS analysis; assay type: functional; how it was run: as §3
[14] = Toxicity in intragastrically administered Kunming mouse after 14 days; assay type: organism-based; details: in vivo, po

Row | pIC50 (BGC-823) | pIC50 (KB) | pIC50 (A549 [1]) | pIC50 (Bel-7402) | SMILES | other results
1 | 3.85 | 5.13 | 4.82 | 4.99 | O=C(Nc1cccc(OC(F)(F)F)c1)C(Cl)Cl | –
2 | 3.65 | 4.18 | 4.90 | 4.92 | O=C(Nc1ccc(I)cc1)C(Cl)Cl | –
3 | 3.91 | 5.32 | 4.85 | 5.18 | O=C(Nc1cccc(SC(F)(F)F)c1)C(Cl)Cl | –
4 | – | 4.22 | 4.18 | 4.32 | N#Cc1cccc(NC(=O)C(Cl)Cl)c1 | –
5 | – | 3.66 | – | 3.74 | O=C(Nc1cccc(Cl)c1Cl)C(Cl)Cl | –
6 | – | – | 4.31 | – | Cc1ccc(NC(=O)C(Cl)Cl)cc1 | –
7 | 3.70 | 4.62 | 5.23 | 4.80 | O=C(Nc1cccc(S(=O)(=O)c2cccc(NC(=O)C(Cl)Cl)c2)c1)C(Cl)Cl | –
8 | 3.85 | 5.05 | 4.91 | 5.22 | O=C(Nc1cccc(C(F)(F)F)c1)C(Cl)Cl | –
9 | 4.19 | 4.69 | 5.19 | 5.05 | O=C(Nc1cccc(S(=O)(=O)C(F)(F)F)c1)C(Cl)Cl | –
10 | 3.72 | 4.22 | 4.46 | 4.53 | O=C(Nc1ccc([N+](=O)[O-])cc1)C(Cl)Cl | –
11 | – | – | 4.06 | – | O=C(Nc1ccccc1F)C(Cl)Cl | –
12 | – | – | 4.16 | – | O=C(Nc1ccc(F)cc1)C(Cl)Cl | –
13 | 3.91 | 4.35 | 4.74 | 4.80 | O=C(Nc1cccc([N+](=O)[O-])c1)C(Cl)Cl | –
14 | 3.83 | 5.01 | 5.07 | 4.14 | O=C(Nc1ccc(S(=O)(=O)C(F)(F)F)cc1)C(Cl)Cl | –
15 | 4.22 | 5.34 | 5.36 | 5.33 | O=C(Nc1cc(Cl)cc(Cl)c1)C(Cl)Cl | –
16 | – | 4.22 | 4.69 | 4.30 | O=C(Nc1ccc(Cl)cc1)C(Cl)Cl | –
17 | – | – | 3.88 | – | O=C(Nc1ccccc1NC(=O)C(Cl)Cl)C(Cl)Cl | –
18 | 4.02 | 5.09 | 5.11 | 5.11 | O=C(Nc1cccc(Br)c1)C(Cl)Cl | –
19 | 3.76 | 5.20 | 4.95 | 5.32 | C#Cc1cccc(NC(=O)C(Cl)Cl)c1 | –
20 | 3.75 | 4.24 | 4.59 | 4.26 | COc1cccc(NC(=O)C(Cl)Cl)c1 | –
21 | 3.75 | 5.15 | 5.29 | 5.13 | O=C(Nc1ccc(Cl)c(Cl)c1)C(Cl)Cl | –
22 | – | 3.60 | 3.70 | 3.71 | O=C(Nc1ccccc1[N+](=O)[O-])C(Cl)Cl | –
23 | 3.69 | 5.68 | 4.98 | 5.44 | O=C(Nc1ccc(SC(F)(F)F)cc1)C(Cl)Cl | –
24 | – | – | 4.30 | – | O=C(Nc1ccccc1Cl)C(Cl)Cl | –
25 | – | 4.94 | 4.91 | 4.74 | O=C(Nc1cc(Cl)ccc1Cl)C(Cl)Cl | –
26 | – | 4.17 | 4.43 | 4.42 | O=C(Nc1ccccc1Br)C(Cl)Cl | –
27 | – | – | 4.39 | – | Cc1cccc(NC(=O)C(Cl)Cl)c1 | –
28 | – | 4.66 | 4.86 | 5.01 | O=C(Nc1ccc(Br)cc1)C(Cl)Cl | –
29 | – | 3.56 | 4.09 | 3.72 | COc1ccc(NC(=O)C(Cl)Cl)cc1 | –

Row | SMILES | pIC50 (BGC-823) | pIC50 (KB) | pIC50 (A549 [1]) | pIC50 (Bel-7402) | other results
30 | O=C([O-])C(Cl)Cl.[Na+] [SODIUM DICHLOROACETATE] | 2.98 | 2.85 | 3.00 | 3.07 | –
31 | O=C(Nc1cccc(I)c1)C(Cl)Cl | 4.23 | 5.28 | 5.32 | 5.27 | Activity (A549 [2]): 15.2%; Activity (A549 [3]): 9.2%; Activity (A549 [4]): 10.8%; Activity (A549 [5]): 10.6%; Activity (A549 [6]): 8.7%; Activity (A549 [7]): 7.8%; Activity (A549 [8]): 20.3%; Activity (A549 [9]): 19.3%; Activity (A549 [10]): 8.6%; Activity (A549 [11]): 35.6%; Activity (A549 [12]): 22.6%; Activity (A549 [13]): 17.6%; LD50 at 336 h [14]: 1120 mg/kg
32 | O=C(Nc1cccc(Cl)c1)C(Cl)Cl | – | – | 4.83 | 4.35 | LD50 at 336 h [14]: 4550 mg/kg
33 | O=C(Nc1ccccc1)C(Cl)Cl | – | – | 3.89 | – | –
